# What was measured:
# [1] = target: T1, Alpha-1D adrenergic receptor (Rattus norvegicus) (UniProt P23944); conditions: Aorta
# T1 sequence (whole entry): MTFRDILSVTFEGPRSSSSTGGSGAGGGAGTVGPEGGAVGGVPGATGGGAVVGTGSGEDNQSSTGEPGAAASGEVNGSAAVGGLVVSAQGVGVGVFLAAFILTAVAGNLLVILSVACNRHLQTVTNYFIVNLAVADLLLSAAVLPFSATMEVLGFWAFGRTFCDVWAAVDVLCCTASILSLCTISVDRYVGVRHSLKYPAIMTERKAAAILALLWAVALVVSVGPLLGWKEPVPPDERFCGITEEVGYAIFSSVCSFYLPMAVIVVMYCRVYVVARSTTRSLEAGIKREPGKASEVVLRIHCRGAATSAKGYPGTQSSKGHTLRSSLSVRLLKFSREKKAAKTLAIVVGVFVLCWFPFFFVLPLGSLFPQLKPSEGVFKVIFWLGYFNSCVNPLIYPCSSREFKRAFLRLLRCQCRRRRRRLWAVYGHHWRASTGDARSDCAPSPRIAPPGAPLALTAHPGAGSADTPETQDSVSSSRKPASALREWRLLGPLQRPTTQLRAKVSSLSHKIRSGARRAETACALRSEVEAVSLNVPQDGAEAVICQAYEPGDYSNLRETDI
# [2] = target: T1, Alpha-1D adrenergic receptor (Rattus norvegicus); test: Fraction involved in salt bridge interactions with Asp3:11 part of the alpha-1D adrenergic receptor
# Summary of the method: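 Comparative models were built on a rhodopsin template and refined by energy minimization and MD. Docking used MCSS, and the value is the fraction of substituted phenylpiperazines forming a salt bridge with receptor Asp3:11.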
# [3] = target: Alpha-1D adrenergic receptor (Homo sapiens) (UniProt P25100); test: Binding affinity to the adrenergic receptor alpha-1D of cloned human receptor
# [4] = target: T2, Alpha-1A adrenergic receptor (Rattus norvegicus) (UniProt P43140); conditions: Vas deferens
# T2 sequence (whole entry): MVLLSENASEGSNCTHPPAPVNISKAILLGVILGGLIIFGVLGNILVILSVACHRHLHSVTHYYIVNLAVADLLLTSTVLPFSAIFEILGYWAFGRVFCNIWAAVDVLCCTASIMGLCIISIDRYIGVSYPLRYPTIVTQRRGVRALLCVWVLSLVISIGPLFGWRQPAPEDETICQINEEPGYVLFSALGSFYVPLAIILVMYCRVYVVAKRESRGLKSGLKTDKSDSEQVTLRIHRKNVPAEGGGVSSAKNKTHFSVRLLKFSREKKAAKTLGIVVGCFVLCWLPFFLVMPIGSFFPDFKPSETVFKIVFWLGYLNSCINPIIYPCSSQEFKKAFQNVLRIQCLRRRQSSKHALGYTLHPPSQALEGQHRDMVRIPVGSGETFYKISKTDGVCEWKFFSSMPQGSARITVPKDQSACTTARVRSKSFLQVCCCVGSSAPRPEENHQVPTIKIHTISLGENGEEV
# [5] = target: T3, 5-hydroxytryptamine receptor 1A (Homo sapiens, UniProt P08908); test: Binding affinity to human 5-hydroxytryptamine 1A receptor was measured using [3H]-8-hydroxy-2-(di-n-propylamine) tetraline [3H]8-OH-DPAT) as radioligand
# T3 sequence (P08908 whole entry): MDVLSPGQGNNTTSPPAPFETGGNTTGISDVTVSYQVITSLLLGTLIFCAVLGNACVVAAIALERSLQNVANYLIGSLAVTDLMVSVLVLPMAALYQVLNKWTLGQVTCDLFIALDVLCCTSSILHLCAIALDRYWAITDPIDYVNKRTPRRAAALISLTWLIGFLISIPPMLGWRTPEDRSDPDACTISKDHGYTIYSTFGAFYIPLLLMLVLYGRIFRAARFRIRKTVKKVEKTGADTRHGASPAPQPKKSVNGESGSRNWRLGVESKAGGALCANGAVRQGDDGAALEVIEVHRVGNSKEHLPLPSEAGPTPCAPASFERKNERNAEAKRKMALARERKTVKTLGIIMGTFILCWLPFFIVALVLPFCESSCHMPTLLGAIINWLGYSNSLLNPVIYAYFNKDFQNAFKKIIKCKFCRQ
# [6] = target: Alpha-1A adrenergic receptor (Homo sapiens) (UniProt P35348); test: In vitro binding affinity towards alpha-1A adrenergic receptor through displacement of [3H]prazosin in cloned human receptor.
Structure (SMILES),pKB [1],Activity [2],Ki [3] [µM],pKB [4],Ki [5] [µM],Ki [6] [µM]
O=C1CC2(CCCC2)CC(=O)N1CCN1CCN(c2cc(Cl)ccc2Cl)CC1,8.99,0.4,0.00013,,,
O=C1CC2(CCCC2)CCN1CCN1CCN(c2cc(Cl)ccc2Cl)CC1,8.89,,0.00011,7,,
CN(CCOc1cc(Cl)ccc1Cl)CCN1C(=O)CC2(CCCC2)CC1=O,,,0.0191,,> 1,0.414
O=C1CC2(CCCC2)CC(=O)N1CCN1CCCN(c2ccccc2Cl)CC1,,,0.00138,,0.00034,0.295
COc1ccccc1N1CCN(CCN2C(=O)CC3(CCN(Cc4ccccc4)CC3)CC2=O)CC1,,,0.0351,,> 1,0.294
O=C1CC2(CCCC2)CC(=O)N1CCCN1CCN(c2cc(Cl)ccc2Cl)CC1,,,0.00172,,0.401,0.00285
COc1ccccc1N1CCN(CCN2CCC3(CCCC3)CC2=O)CC1,,,0.00037,,0.00233,0.0544
COc1ccccc1N1CCN(CCN2C(=O)CC3(CCNCC3)CC2=O)CC1,,,0.0717,,> 1,0.631
COc1ccccc1N1CCN(CCN2C(=O)CC3(CCN(C(C)=O)CC3)CC2=O)CC1,,,0.429,,> 0.01,1.52
Clc1ccccc1N1CCN(CCN2CCC3(CCCC3)CC2)CC1,,,0.00874,,0.0854,> 1

# Results, then the compound that gave them:
pKB [1],Activity [2],Ki [3] [µM],pKB [4],Ki [5] [µM],Ki [6] [µM],Structure (SMILES)
,0.3,,,0.0008,,COc1ccccc1N1CCN(CCN2C(=O)CC3(CCCC3)CC2=O)CC1 [BMY-7378]
,,0.0029,,0.00054,0.00354,CC(C)Oc1ccccc1N1CCN(CCN2C(=O)CC3(CCCC3)CC2=O)CC1
,,0.00366,,0.0259,> 1,O=C1CC2(CCCC2)CC(=O)N1CCN1CCC(c2ccccc2)CC1
,,0.00083,,0.00424,0.552,O=C1CC2(CCCC2)CC(=O)N1CCN1CCN(c2ccccc2Cl)CC1
,,0.00093,,0.00537,0.214,N#Cc1ccccc1N1CCN(CCN2C(=O)CC3(CCCC3)CC2=O)CC1
,,0.0182,,0.259,> 1,COc1ccccc1OCCN(C)CCN1C(=O)CC2(CCCC2)CC1=O
